From ChEMBL document CHEMBL4376814, “Novel cyclin-dependent kinase 9 (CDK9) inhibitor with suppression of cancer stemness activity against non-small-cell lung cancer” (Eur J Med Chem, 2019) come the findings set out here.

Series [1] has as its target Calcium/calmodulin-dependent protein kinase kinase 1 (Homo sapiens) (UniProt Q8N5S9). The series can be described thus: Inhibition of recombinant full-length human CaMKK1 at 1 uM using calmodulin as substrate measured after 40 mins in presence of [gamma33P]ATP by scintillation counting method relative to control.
Series [2] addresses Non-receptor tyrosine-protein kinase TYK2 (Homo sapiens) (UniProt P29597). In words: Inhibition of human TYK2 (875 to end residues) at 1 uM using GGMEDIYFEFMGGKKK as substrate measured after 40 mins in presence of [gamma33P]ATP by scintillation counting method relative to control. In short, it runs like this:
(§1)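 Percent inhibition of kinase activity at a single compound concentration, measured by the outsourced Eurofins KinaseProfiler panel. Values are the mean of two independent experiments.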

For series [3], the target named is Fibroblast growth factor receptor 1 (Homo sapiens) (UniProt P11362). The series can be described thus: Inhibition of recombinant human FGFR1 (456 to 765 residues) at 1 uM using KKKSPGEYVNIEFG as substrate measured after 40 mins in presence of [gamma33P]ATP by scintillation counting method relative to control.
Series [4] concerns the target Transcription initiation factor TFIID subunit 1-like (Homo sapiens) (UniProt Q8IZX4). In words: Inhibition of recombinant human TAF1L (1428 to end residues) at 1 uM using RRRFRPASPLRGPPK as substrate after 120 mins in presence of [gamma33P]ATP by scintillation counting analysis relative to control.
In series [5] the target is Tyrosine-protein kinase receptor TYRO3 (Homo sapiens) (UniProt Q06418). The series can be described thus: Inhibition of human RSE (451 to end residues) at 1 uM using KVEKIGEGTYGVVYK as substrate measured after 40 mins in presence of [gamma33P]ATP by scintillation counting method relative to control. In short, it runs like this:
as §1

Series [6] deals with NUAK family SNF1-like kinase 2 (Homo sapiens) (UniProt Q9H093). In words: Inhibition of recombinant full-length human NUAK2 at 1 uM using KKKVSRSGLYRSPSMPENLNRPR as substrate measured after 40 mins in presence of [gamma33P]ATP by scintillation counting method relative to control.
The target of series [7] is Serine/threonine-protein kinase 10 (Homo sapiens) (UniProt O94804). In words: Inhibition of recombinant human LOK (1 to 348 residues) at 1 uM using RLGRDKYKTLRQIRQ as substrate measured after 40 mins in presence of [gamma33P]ATP by scintillation counting method relative to control.
The target of series [8] is cAMP-dependent protein kinase catalytic subunit PRKX (Homo sapiens) (UniProt P51817). In words: Inhibition of recombinant full-length human PrKX at 1 uM using RRRLSFAEPG as substrate measured after 40 mins in presence of [gamma33P]ATP by scintillation counting method relative to control.
A further series relates to HCC827. The series can be described thus: Antiproliferative activity against human HCC827 cells assessed as inhibition of cell viability after 72 hrs by CCK-8 assay. Type of series: functional, cell-based. The note with it: HCC827, 72 h. In short, it runs like this: (§2)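 Cells kept at 37 °C, 5% CO2 in DMEM or RPMI-1640 with 10% FBS and 1% penicillin/streptomycin, then seeded at 3000 cells/well (adherent) or 10,000 cells/well (suspension). Exposed to a range of concentrations for 72 h. CCK-8 added for 1-4 h before reading A450. […] Three independent experiments.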

In series [9] the test system is NCI-H1299. In words: Induction of apoptosis in human H1299 cells assessed as reduction in Bcl-2 level at 0.25 to 1 uM after 24 hrs by Western blot analysis. Type of series: functional, cell-based. The method, boiled down: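 A549 or H1299 cells exposed to the indicated concentrations for 24 h. Protein extracts then immunoblotted for apoptosis-pathway proteins (Bcl2, Bim, cleaved caspase 3).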

A short description of series [10]: Half life in Beagle dog liver microsomes at 2 uM in presence of NADPH measured up to 1 hr by HPLC analysis. Type of series: ADME, Canis lupus familiaris, Microsome. In short, it runs like this: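 Drug at 2 µM incubated at 37 °C with male liver microsomes at 1 mg/mL, in 0.1 M phosphate buffer pH 7.4 with MgCl2. After 5 min preincubation, reaction started with NADPH. Samples (n=3) taken at 0, 10, 20, 30, 45 and 60 min, quenched with ice-cold acetonitrile, spun, and analysed by HPLC. t1/2 derived from the fitted rate constant k.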

Series [11] has as its system NCI-H1299. In words: Antitumour activity against human H1299 cells xenografted in Balb/c mouse assessed as reduction in tumour size at 20 to 80 mg/kg, po after 21 days by digital caliper method. Type of series: functional, organism-based. The method, boiled down:
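Female nude mice, 6-8 weeks old, injected subcutaneously with 1×10^6 H1299 cells (100 µL of a 1×10^7/mL suspension in serum-free medium). At 100-120 mm3, randomized into groups of 5. Dosed orally each day for 21 days with drug dissolved in DMSO, or with vehicle. Caliper measurements and body weight taken every other day. Volume = short²×long×0.5. Growth inhibition based on change in volume relative to vehicle. Tumours weighed at the end.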

Series [12] relates to NCI-H1299. The series can be described thus: Induction of apoptosis in human H1299 cells assessed as necrotic cells at 0.25 uM after 48 hrs by AnnexinV-FITC/PI staining-based flow cytometric analysis (reference value: 0.9%). Type of series: functional.
The target of series [13] is MAPK/MAK/MRK overlapping kinase (Homo sapiens) (UniProt Q9UQ07). In words: Inhibition of recombinant human MOK (1 to 343 residues) at 1 uM using RSRSRSRSRSRSRSR as substrate measured after 40 mins in presence of [gamma33P]ATP by scintillation counting method relative to control.
For series [14], the target named is Fibroblast growth factor receptor 2 (Homo sapiens) (UniProt P21802). The series can be described thus: Inhibition of recombinant human FGFR2 (456 to 770 residues) at 1 uM using poly(Glu, Tyr) 4:1 as substrate measured after 40 mins in presence of [gamma33P]ATP by scintillation counting method relative to control.
In series [15] the target is Serine/threonine-protein kinase 17A (Homo sapiens) (UniProt Q9UEE5). The series can be described thus: Inhibition of recombinant full-length human DRAK1 at 1 uM using KKLNRTLSFAEPG as substrate measured after 40 mins in presence of [gamma33P]ATP by scintillation counting method relative to control.
Series [16] relates to Discoidin domain-containing receptor 2 (Homo sapiens), Q16832 [UNDEFINED MUTATION]. The series can be described thus: Inhibition of recombinant human DDR2 S642A mutant (467 to end residues) at 1 uM using KKSRGDYMTMQIG as substrate measured after 40 mins in presence of [gamma33P]ATP by scintillation counting method relative to control.
A further series relates to SiHa. The series can be described thus: Antiproliferative activity against human SiHa cells assessed as inhibition of cell viability at 10 uM after 72 hrs by CCK-8 assay relative to control. Type of series: functional. The method, boiled down: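 Single-concentration viability screen using CCK-8. Cells were seeded at 3000/well and treated for 72 h. A450 read after 1-4 h with reagent. Percent inhibition calculated against untreated control and blank wells as (Ac−As)/(Ac−Ab)×100%.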

Series [17] concerns the target CDK9/cyclin T1 (Homo sapiens) (UniProt O60563+P50750). The note with it: 1 uM.
Another series deals with A549. In words: Antiproliferative activity against human A549 cells assessed as inhibition of cell viability after 72 hrs by CCK-8 assay. Type of series: functional, cell-based. The note with it: A549, 72 h. The method, boiled down:
as §2

Active and inactive are the calls of the source. No cut-off for these calls is given here.

Chain of Tyrosine-protein kinase receptor TYRO3 (Homo sapiens) (Q06418 whole entry): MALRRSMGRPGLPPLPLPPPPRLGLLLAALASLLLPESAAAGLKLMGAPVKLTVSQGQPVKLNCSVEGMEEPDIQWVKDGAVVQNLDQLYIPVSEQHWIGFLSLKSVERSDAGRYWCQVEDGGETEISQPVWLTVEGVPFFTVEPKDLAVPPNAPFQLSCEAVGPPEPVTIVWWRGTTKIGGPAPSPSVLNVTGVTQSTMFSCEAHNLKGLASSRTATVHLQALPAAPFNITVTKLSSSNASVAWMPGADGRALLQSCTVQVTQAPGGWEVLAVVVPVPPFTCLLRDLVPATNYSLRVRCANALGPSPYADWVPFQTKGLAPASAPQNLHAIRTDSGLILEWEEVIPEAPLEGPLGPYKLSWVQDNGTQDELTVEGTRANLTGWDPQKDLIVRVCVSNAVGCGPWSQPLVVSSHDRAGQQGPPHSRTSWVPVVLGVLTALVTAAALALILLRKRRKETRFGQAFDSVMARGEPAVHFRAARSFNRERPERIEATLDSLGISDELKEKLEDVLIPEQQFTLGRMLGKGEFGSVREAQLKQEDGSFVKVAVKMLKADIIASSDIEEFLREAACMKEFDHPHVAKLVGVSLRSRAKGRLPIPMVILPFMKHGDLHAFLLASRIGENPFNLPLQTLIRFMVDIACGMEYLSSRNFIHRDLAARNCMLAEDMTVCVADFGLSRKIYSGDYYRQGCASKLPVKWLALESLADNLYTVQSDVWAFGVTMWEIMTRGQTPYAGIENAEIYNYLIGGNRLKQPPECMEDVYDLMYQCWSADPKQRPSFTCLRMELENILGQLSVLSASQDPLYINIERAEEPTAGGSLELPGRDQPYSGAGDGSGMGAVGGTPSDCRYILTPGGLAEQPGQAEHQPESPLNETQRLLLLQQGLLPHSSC
Chain of Serine/threonine-protein kinase 17A (Homo sapiens) (Q9UEE5 whole entry, the tested form may be a part): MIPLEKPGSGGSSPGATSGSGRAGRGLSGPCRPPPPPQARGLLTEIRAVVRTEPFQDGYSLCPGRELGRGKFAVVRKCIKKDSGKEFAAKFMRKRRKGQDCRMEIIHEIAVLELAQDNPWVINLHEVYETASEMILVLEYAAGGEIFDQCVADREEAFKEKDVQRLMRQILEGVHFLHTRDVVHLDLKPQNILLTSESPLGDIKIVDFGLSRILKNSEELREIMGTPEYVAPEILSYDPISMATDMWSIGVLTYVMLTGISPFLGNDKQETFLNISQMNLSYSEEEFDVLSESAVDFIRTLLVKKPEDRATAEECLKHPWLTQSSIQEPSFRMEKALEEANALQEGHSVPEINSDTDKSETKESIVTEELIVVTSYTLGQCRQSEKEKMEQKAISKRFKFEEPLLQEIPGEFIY
Chain of NUAK family SNF1-like kinase 2 (Homo sapiens) (Q9H093 whole entry, the tested form may be a part): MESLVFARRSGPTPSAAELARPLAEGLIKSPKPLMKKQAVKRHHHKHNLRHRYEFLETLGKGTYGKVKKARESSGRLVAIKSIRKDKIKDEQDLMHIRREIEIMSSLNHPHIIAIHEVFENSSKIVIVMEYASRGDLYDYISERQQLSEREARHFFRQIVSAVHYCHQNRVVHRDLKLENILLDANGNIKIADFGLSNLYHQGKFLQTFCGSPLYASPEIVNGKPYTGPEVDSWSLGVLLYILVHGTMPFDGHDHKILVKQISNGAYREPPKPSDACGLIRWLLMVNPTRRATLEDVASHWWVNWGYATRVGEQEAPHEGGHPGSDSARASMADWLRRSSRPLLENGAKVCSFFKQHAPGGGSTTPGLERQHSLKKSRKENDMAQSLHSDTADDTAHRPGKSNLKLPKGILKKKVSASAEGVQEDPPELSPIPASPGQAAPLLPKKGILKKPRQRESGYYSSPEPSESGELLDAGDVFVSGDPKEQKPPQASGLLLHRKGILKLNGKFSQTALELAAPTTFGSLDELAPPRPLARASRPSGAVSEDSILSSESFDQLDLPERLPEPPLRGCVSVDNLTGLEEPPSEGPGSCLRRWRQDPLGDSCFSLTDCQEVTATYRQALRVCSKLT
Chain of Fibroblast growth factor receptor 2 (Homo sapiens) (P21802 22-821 limits assumed): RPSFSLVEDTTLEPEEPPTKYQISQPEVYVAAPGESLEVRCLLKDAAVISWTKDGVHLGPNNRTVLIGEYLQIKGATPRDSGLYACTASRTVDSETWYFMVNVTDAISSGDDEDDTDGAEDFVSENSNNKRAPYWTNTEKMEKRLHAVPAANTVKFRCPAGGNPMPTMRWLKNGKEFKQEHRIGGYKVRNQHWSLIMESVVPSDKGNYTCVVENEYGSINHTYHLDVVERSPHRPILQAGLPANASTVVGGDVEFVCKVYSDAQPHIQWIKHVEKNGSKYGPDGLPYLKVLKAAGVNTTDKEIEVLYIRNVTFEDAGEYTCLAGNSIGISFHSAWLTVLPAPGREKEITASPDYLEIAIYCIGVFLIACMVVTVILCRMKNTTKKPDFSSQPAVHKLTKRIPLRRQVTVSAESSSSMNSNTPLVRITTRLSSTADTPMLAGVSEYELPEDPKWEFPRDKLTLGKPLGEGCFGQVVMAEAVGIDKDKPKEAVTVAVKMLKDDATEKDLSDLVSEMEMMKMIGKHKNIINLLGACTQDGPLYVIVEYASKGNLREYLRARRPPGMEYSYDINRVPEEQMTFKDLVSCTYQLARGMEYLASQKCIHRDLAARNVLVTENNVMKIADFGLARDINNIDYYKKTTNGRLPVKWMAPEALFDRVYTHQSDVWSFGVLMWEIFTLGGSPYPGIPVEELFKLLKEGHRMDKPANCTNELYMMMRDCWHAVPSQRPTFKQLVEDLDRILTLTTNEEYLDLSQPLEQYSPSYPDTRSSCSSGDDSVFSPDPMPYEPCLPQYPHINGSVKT
Chain of Discoidin domain-containing receptor 2 (Homo sapiens), Q16832 [UNDEFINED MUTATION] (Q16832 whole entry, looked up, stated change not applied, the tested form may be a part): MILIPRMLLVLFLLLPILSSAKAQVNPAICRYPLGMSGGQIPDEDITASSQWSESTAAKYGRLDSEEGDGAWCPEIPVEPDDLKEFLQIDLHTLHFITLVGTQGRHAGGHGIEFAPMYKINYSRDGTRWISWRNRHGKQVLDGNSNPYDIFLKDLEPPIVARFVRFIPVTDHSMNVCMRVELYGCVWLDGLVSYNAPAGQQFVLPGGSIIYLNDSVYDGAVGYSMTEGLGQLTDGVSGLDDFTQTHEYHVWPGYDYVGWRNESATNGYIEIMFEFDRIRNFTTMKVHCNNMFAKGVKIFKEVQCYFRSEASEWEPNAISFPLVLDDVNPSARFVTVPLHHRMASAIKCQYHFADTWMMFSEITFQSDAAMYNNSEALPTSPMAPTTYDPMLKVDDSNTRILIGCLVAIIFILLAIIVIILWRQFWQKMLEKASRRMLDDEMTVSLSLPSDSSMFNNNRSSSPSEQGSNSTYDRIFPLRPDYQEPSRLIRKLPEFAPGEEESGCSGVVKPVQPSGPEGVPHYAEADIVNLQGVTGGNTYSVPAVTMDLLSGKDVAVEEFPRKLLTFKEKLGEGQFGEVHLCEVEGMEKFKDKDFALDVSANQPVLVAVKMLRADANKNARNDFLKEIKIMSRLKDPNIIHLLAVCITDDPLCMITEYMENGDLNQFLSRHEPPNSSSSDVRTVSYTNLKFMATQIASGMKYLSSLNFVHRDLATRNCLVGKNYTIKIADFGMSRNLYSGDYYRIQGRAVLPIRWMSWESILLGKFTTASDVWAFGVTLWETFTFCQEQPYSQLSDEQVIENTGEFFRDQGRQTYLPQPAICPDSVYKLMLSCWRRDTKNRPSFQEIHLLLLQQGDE
Chain of Non-receptor tyrosine-protein kinase TYK2 (Homo sapiens) (P29597 whole entry): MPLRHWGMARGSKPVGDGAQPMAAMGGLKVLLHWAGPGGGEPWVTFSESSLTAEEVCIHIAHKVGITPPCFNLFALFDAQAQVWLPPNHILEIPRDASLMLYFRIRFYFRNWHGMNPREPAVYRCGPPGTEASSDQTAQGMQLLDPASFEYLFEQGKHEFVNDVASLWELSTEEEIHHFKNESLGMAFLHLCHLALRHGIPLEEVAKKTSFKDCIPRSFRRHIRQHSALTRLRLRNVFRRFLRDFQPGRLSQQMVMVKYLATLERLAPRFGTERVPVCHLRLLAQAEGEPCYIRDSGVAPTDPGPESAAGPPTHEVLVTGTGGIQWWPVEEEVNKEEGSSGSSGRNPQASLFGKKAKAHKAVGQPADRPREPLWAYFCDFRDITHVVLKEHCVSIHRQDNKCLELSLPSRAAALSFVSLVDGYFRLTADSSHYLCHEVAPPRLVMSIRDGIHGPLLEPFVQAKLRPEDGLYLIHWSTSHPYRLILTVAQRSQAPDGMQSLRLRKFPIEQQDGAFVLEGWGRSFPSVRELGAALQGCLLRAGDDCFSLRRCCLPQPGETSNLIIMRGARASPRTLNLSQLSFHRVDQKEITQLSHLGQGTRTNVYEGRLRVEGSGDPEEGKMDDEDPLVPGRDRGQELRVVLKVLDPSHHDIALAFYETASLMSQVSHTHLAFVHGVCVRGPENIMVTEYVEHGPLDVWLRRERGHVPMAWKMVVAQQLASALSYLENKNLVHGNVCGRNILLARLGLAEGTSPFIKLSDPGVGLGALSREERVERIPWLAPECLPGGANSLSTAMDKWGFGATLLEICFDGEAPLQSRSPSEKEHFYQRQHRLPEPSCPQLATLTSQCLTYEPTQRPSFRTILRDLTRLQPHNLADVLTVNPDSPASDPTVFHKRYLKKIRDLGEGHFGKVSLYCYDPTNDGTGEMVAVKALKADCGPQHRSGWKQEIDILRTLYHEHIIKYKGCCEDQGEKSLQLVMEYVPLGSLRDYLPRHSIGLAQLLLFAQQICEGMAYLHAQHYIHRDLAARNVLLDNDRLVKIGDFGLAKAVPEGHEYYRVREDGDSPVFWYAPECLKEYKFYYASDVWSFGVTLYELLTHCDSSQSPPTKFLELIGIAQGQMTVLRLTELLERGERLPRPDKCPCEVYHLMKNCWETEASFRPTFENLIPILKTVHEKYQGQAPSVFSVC

Regarding `CN(C)C(=O)c1cc2cnc(Nc3ccc(NC(=O)CCCCCCCN=C=S)cc3)nc2n1C1CCCC1`, the inhibition in series [1] was 88%; in series [2] it was 4%; in [3], 72%; in series [4], 23%; in series [5], 26%; in series [6], 66%. The inhibition is 71% in [7]; -1% in series [8]; 21% in series [13]; 27% in series [14]; 22% in [15]; 17% in [16]. The inhibition in series [17] worked out at 98%. Moreover, the IC50 is 1070 nM in the series on HCC827 and 450 nM in the series on A549. For the same compound, the outcome with NCI-H1299 [9] and in the series on NCI-H1299 [11] was Active. Besides, in series [10], the half-life at 2 µM turned out to be 26.7 min. Moreover, in the series on NCI-H1299 [12], the Activity came out at 0.669%. The inhibition at 10 µM in the series with SiHa was 97%.
